# Experimental data published in PMC3382723 (The Journal of General Physiology, 2012).
# Several values for one entry are separate records, joined by “and”; a condition that tells them apart may be missing. Equal values may be shown once. Read-outs that look alike come from different tables or passages of the source.
# Key:
# [1] = biological target: heteromeric Kv7.2/7.3 channels (Homo sapiens, UniProt O43525+O43526); assay: DiC8-PI; type: cell-based
# Outline: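 CHO cells stably cotransfected with human Kv7.2 and Kv7.3. Patches at 22 ± 0.5°C were excised inside-out and held at 0 mV. Bath was 165 mM KCl, 5 mM HEPES, 10 mM EGTA, pH 7.2, with 0.1 µM ATPγS. The PI(4,5)P2 analog was given by piezo microperfusion, rising from 0.1 to 300 µM, 30 s–2 min per step. Popen was taken over the last 20 s, corrected for channel number, with control subtracted. 11–29 patches per concentration. Weighted two-component Hill fit, shared nH.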
# [2] = test system: concatenated Kv7.2-7.3 channels; assay: DiC8-PI; type: cell-based; settings: n = 9-21
# Outline: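 HM1-CHO cells were transiently transfected with concatenated Kv7.2-7.3 cDNA plus an EGFP plasmid using Lipofectamine 2000. Inside-out patches at 0 mV and 22°C, in 165 mM KCl/HEPES/EGTA bath, pH 7.2, with 0.1 µM ATPγS. Stepwise PI(4,5)P2 analog, 0.1–300 µM, by fast perfusion. Popen was taken over the last 20 s and corrected for channel number. n = 9–21 patches per concentration.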
# [3] = biological target: T1, homomeric Kv7.2 channels (Homo sapiens, UniProt O43526); assay: DiC8-PI; type: cell-based; settings: single-component Hill fit
# Outline: (§1)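 HM1-CHO cells (human M1 receptor) were transiently transfected with human Kv7.2 or Kv7.3 A315T, plus EGFP. Excised inside-out patches were held at 0 mV, 22°C, with 0.1 µM ATPγS in the pH 7.2 KCl bath. The PI(4,5)P2 analog was applied in incremental concentrations. Popen was corrected for channel number. Single-component Hill fit. n = 7–19 patches (Kv7.2) and 7–15 patches (Kv7.3T).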
# [4] = biological target: T2, homomeric Kv7.3^T (A315T) channels (Homo sapiens, UniProt O43525, A315T); assay: DiC8-PI; type: cell-based; settings: single-component Hill fit
# T2 sequence (O43525 1-872 A315T): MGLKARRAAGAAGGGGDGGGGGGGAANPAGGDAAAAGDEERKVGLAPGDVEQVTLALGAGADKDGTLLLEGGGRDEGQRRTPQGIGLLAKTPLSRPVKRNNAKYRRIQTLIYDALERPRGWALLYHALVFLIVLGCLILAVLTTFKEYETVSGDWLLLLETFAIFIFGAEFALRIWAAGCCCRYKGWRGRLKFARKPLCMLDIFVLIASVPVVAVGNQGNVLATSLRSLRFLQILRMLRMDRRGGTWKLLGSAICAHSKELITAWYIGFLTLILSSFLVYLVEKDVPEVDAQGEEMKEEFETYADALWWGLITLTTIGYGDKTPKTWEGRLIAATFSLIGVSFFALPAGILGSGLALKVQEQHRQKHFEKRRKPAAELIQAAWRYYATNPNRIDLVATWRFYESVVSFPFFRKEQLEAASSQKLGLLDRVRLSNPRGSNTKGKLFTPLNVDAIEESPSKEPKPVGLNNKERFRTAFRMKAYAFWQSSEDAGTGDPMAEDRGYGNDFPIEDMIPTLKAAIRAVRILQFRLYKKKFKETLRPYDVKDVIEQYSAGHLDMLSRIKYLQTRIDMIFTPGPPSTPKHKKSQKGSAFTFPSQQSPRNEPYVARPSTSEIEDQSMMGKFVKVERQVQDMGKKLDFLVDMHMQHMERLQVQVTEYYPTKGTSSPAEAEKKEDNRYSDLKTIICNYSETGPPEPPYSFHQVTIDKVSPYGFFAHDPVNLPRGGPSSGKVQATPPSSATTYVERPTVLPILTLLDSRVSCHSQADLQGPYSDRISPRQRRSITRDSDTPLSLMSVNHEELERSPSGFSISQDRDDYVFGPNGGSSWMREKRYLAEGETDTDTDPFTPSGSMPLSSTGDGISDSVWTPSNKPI
# Outline: as §1
# [5] = biological target: heteromeric Kv7.2/Kv7.3(EEE) channels (Homo sapiens, UniProt O43525+O43526, K462E/K469E/R471E); assay: DiC8-PI; type: cell-based; settings: single-component fit
# Outline: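 CHO cells expressing WT Kv7.2 with Kv7.3 […]. Excised inside-out patches were held at 0 mV, 22°C, in 165 mM KCl, 5 mM HEPES, 10 mM EGTA, pH 7.2, with 0.1 µM ATPγS. The PI(4,5)P2 analog was applied in incremental concentrations by fast piezo microperfusion. Popen was taken over the last 20 s and corrected for channel number. n = 8–13 patches.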
# [6] = test system: Kv7.2/Kv7.3 channels; assay: Activation model fitted to the DiC8-PI; type: cell-based, human
# Outline: (§2)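 A binding/gating scheme was fitted to mean inside-out patch Popen–concentration data for the water-soluble PI(4,5)P2 analog: Kv7.2/Kv7.3 from 20–49 patches, Kv7.2/Kv7.3(EEE) from 8–13 patches. The scheme has two pairs of independent high-affinity (K3, Kv7.3) and low-affinity (K2, Kv7.2) sites and three open states (E3, E2, E1). Occupancies follow mass action with microscopic reversibility. Popen is the sum of the open-state occupancies.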
# [7] = test system: Kv7.2/Kv7.3(EEE) mutant channels; assay: Activation model fitted to the DiC8-PI; type: cell-based
# Outline: as §2
# [8] = biological target: T1, homomeric Kv7.2 channels; settings: ref Li et al., 2005; cited from earlier work
# [9] = test system: homomeric Kv7.3 channels; settings: ref Li et al., 2005; cited from earlier work
# [10] = test system: coexpressed Kv7.2 and Kv7.3 subunits; settings: ref Li et al., 2005; cited from earlier work
# [11] = test system: homomeric Kv7(EEE) channels; settings: expressed as homomers; ref Hernandez et al., 2008; cited from earlier work
# [12] = test system: coexpressed Kv7.2 and Kv7.3; settings: cited from earlier work
# [13] = test system: concatemeric Kv7.2/Kv7.3 dimer; settings: ref Hadley et al., 2003; cited from earlier work
# [14] = patches with only a single active channel
# heteromeric Kv7.2/7.3 channels, sequence (O43525 whole entry, the tested form may be a part): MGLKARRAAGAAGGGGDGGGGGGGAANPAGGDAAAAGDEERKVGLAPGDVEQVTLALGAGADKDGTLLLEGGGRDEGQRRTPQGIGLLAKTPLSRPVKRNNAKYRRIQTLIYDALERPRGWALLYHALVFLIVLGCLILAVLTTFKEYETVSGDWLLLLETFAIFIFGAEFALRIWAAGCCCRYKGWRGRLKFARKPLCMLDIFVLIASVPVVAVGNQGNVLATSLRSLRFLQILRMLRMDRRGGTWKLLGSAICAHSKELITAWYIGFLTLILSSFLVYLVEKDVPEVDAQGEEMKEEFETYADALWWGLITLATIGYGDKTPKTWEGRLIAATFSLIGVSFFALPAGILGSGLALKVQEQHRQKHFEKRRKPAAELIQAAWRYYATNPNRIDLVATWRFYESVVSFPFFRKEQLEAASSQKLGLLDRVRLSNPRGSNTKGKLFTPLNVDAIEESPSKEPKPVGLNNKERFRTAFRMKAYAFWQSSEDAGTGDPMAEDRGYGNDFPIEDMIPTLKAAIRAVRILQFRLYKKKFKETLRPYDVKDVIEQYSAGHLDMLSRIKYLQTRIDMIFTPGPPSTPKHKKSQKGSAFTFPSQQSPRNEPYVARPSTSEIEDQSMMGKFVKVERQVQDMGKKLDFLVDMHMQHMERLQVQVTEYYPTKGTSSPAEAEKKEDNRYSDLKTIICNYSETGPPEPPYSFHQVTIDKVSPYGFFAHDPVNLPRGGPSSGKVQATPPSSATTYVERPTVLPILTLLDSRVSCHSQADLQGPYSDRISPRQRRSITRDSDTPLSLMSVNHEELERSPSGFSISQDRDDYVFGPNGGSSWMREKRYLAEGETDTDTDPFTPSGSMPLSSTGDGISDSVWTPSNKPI
# heteromeric Kv7.2/7.3 channels, sequence (O43526 whole entry, the tested form may be a part): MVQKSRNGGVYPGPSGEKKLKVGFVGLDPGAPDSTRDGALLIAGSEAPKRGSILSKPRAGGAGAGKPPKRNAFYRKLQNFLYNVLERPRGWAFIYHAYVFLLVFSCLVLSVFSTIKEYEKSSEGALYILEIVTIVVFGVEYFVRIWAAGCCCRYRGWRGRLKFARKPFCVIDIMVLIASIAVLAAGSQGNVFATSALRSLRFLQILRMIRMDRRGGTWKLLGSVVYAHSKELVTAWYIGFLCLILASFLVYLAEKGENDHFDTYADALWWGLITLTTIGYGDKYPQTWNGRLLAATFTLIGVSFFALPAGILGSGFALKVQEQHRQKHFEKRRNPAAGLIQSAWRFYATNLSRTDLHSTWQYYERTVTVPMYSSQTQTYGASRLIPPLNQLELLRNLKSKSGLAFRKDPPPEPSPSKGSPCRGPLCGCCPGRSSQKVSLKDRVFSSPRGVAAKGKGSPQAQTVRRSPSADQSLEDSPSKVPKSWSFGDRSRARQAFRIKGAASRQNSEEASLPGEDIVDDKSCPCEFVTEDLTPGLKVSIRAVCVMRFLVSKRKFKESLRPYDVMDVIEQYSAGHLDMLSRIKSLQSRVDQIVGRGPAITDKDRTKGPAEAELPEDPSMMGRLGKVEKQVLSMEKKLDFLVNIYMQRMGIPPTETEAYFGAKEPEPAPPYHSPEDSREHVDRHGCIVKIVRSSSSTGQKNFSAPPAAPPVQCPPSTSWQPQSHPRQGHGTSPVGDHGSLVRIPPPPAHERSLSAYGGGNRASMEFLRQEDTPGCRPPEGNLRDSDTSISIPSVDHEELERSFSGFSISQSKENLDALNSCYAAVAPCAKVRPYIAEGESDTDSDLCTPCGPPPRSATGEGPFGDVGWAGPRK
# T1 sequence (O43526 whole entry): as the sequence (O43526 whole entry, the tested form may be a part) above
# heteromeric Kv7.2/Kv7.3(EEE) channels, sequence (O43525 whole entry K462E/K469E/R471E, the tested form may be a part): as the sequence (O43525 whole entry, the tested form may be a part) above, with K462E, K469E, R471E counted along it
# heteromeric Kv7.2/Kv7.3(EEE) channels, sequence (O43526 whole entry, the tested form may be a part): as the sequence (O43526 whole entry, the tested form may be a part) above
compound,measurement,setting,value
"CCCCCCCC(=O)OC[C@H](COP(=O)(O)O[C@@H]1[C@H](O)[C@H](O)[C@@H](OP(=O)(O)O)[C@H](OP(=O)(O)O)[C@H]1O)OC(=O)CCCCCCC [DiC8-PI(4,5)P2, dioctanoylphosphatidyl-4,5-bisphosphate]",Popen(max1),"[1]; component 1, single- and pauci-channel patches, 0 mV",0.2 ± 0.0073 and ~0.2
same,Popen(max2),"[1]; component 2, single- and pauci-channel patches, 0 mV",0.6 ± 0.0012
same,Hill coefficient,"[1]; constrained the same for both components, single- and pauci-channel patches",1.4 ± 0.06 and ~1.4
same,Popen at full opening,"[1]; higher ligand concentrations, 0 mV",~0.8
same,"partial channel opening, % of the maximum Popen","[1]; low concentrations, binding to Kv7.3 subunit",~25%
same,Hill coefficient nH,[1]; [14],1.6 ± 0.36
same,Popen(max1),[1]; [14],0.28 ± 0.045
same,Popen(max2),[1]; [14],0.61 ± 0.0074
same,factor between apparent affinities of high- and low-affinity sites,[1]; two-component curves,about 60
same,concentration-response curve compared with K2/3-CHO cells,[2],very similar biphasic
same,Hill coefficient nH,[3],0.76 ± 0.08
same,EC50,[3]; 0 mV,76.2 µM and 76 µM
same,Hill coefficient nH,[4],0.95 ± 0.2
same,EC50,[4]; 0 mV,3.6 ± 1 µM
same,Hill coefficient nH,[5],1.1 ± 0.1
same,EC50,[5]; maximum Popen undetermined,265 ± 74 µM
same,Po (max),[6]; model 4,0.82
same,"E1, gating equilibrium constant","[6]; model 4, all four sites occupied",4.42 ± 0.61
same,"E2, gating equilibrium constant","[6]; model 4, two high- and one low-affinity site occupied",0.46 ± 0.39
same,"E3, gating equilibrium constant","[6]; model 4, two high-affinity sites occupied",0.26 ± 0.07
same,concentration at which Po3 peaks,[6]; model 4 prediction,around 7 µM
same,peak open probability Po3 (only Kv7.3 subunits bound),"[6]; model 4 prediction, around 7 µM",0.145
same,E1,[7]; model 4 free fit,0.89 ± 0.43
same,E2,[7]; model 4 free fit,0.00
same,E3,[7]; model 4 free fit,0.04 ± 0.14
same,Po (max),[7]; model 4 free fit,0.47
same,maximum open probability Po3 (both Kv7.3 sites occupied),"[7]; model 4 prediction, at 10 µM",0.027
same,Kd,"[7]; read-out: K3, model 4 free fit",0.94 µM
same,Hill slope,[8],0.97
same,EC50,[9],2.6 µM
same,Hill slope,[9],1.33
same,EC50,[10],40 µM
same,fold less sensitive than WT channels,[11],> 100 fold
"CC[N+](CC)(CC)CC [TEA, tetraethylammonium]",Hill slope of TEA inhibition,[12]; ref Shapiro et al. [2000],0.58
same,Hill slope of TEA inhibition,"[12]; single binding site equation, ref Hadley et al., 2003",0.98 ± 0.02
same,Hill slope of TEA inhibition,[13],0.97 ± 0.12
